# Laboratory results as given in BindingDB's records for doi:10.1021/acs.jmedchem.9b01421 (2019).
# Molecular target: not listed separately
# Experiment: Inhibition of capsid in HBV infected in human HepG.2.2.15 cells assessed as reduction of HBV DNA incubated for 5 days by quantitative PCR analysis
row,Compound,EC50 [nM]
1,CCOC(=O)C1=C(CN2CCOC[C@H]2C(=O)O)NC(c2nccs2)=N[C@H]1c1ccc(Br)c(F)c1,3
2,CCOC(=O)C1=C(CN2CCOC[C@H]2C(=O)O)NC(c2nccs2)=N[C@H]1c1ccc(F)cc1Cl,2
3,CCOC(=O)C1=C(CN2CCOC[C@H]2C(=O)O)NC(c2nccs2)=N[C@H]1c1ccc(F)c(Cl)c1,> 1000
4,CCOC(=O)C1=C(CN2CCOC[C@H]2C(=O)O)NC(c2nccs2)=N[C@H]1c1ccc(F)c(C#N)c1,> 1000
5,CCOC(=O)C1=C(CN2CCOC[C@H]2C(=O)O)NC(c2nccs2)=N[C@H]1c1ccc(F)c(Br)c1,> 1000
6,COC(=O)C1=C(CN2CCOC[C@H]2C(=O)O)NC(c2nccs2)=N[C@H]1c1ccc(Cl)c(F)c1,10
7,COC(=O)C1=C(CN2CCOC[C@H]2C(=O)O)NC(c2nccs2)=N[C@H]1c1ccc(C)c(F)c1,28
8,COC(=O)C1=C(CN2CCOC[C@H]2C(=O)O)NC(c2nccs2)=N[C@H]1c1ccc(F)c(F)c1,46
9,CCOC(=O)C1=C(CN2CCOC[C@H]2C(=O)O)NC(c2nccs2)=N[C@H]1c1ccc(F)c(F)c1,11

# Molecular target: Capsid protein (Hepatitis B virus, UniProt Q03732)
# Experiment: Inhibition of capsid in HBV infected in human HepG.2.2.15 cells assessed as reduction of HBV DNA incubated for 5 days by quantitative PCR analysis
# In short: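 HepG2.2.15 cells (HepG2-derived, stably carrying the HBV genome; kept in DMEM-F12 with 10% FBS, penicillin/streptomycin, 0.5 mg/mL G418) seeded at 3 × 10^4 cells/well and incubated overnight at 37 °C. Compounds were serially half-log diluted in DMSO and added in medium at 0.5% final DMSO. HBV DNA was extracted and quantified by qPCR.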
# Sequence of Capsid protein (Q03732 whole entry): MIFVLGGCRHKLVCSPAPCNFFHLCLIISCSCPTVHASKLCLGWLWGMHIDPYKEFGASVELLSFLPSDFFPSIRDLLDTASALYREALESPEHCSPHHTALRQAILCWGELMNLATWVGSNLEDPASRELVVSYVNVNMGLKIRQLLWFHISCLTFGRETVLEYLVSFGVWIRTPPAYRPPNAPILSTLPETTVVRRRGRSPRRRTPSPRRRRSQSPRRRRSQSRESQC
row,Compound,EC50 [nM]
1,COC(=O)C1=C(CN2CC(F)(F)C[C@H]2C(=O)O)NC(c2nccs2)=N[C@H]1c1ccc(F)c(F)c1,22
2,CCOC(=O)C1=C(CN2CCOC[C@H]2C(=O)O)NC(c2nccs2)=N[C@H]1c1cc(F)c(F)c(F)c1,18
3,CCOC(=O)C1=C(CN2CCOC[C@H]2C(=O)O)NC(c2nccs2)=N[C@H]1c1ccc(F)cc1F,14
4,CCOC(=O)C1=C(CN2CC(F)(F)C[C@H]2C(=O)O)NC(c2nccs2)=N[C@H]1c1ccc(F)cc1Cl,10
5,COC(=O)C1=C(CN2CCOC[C@H]2C(=O)O)NC(c2nccs2)=N[C@H]1c1ccc(Br)c(F)c1,10
6,CCOC(=O)C1=C(CN2CCOC[C@H]2C(=O)O)NC(c2nccs2)=N[C@H]1c1ccc(C)c(F)c1,5
7,CCOC(=O)C1=C(CN2CCOC[C@H]2C(=O)O)NC(c2nccs2)=N[C@H]1c1cccc(F)c1,15
8,CCOC(=O)C1=C(CN2CCOC[C@H]2C(=O)O)NC(c2nccs2)=N[C@H]1c1ccc(Cl)c(F)c1,2
9,CCOC(=O)C1=C(CN2CCOC[C@H]2C(=O)O)NC(c2nccs2)=N[C@H]1c1ccc(F)cc1,15
10,COC(=O)C1=C(CN2CC(F)(F)C[C@H]2C(=O)O)NC(c2nccs2)=N[C@H]1c1ccc(F)cc1Cl,3
11,CCOC(=O)C1=C(CN2CCOC[C@H]2C(=O)O)NC(c2nccs2)=N[C@H]1c1ccc(F)c(F)c1F,5
